# Measurements pooled from the literature.
# Compare with care: the assays were run in different laboratories.
# Cell line: MCF7
# Read-out: cell growth or viability
Structure (SMILES),method,time,IC50
CSc1nc(/N=C/c2cc(Br)ccc2O)n(-c2ccc(C(=O)O)cc2)n1,MTT,,31.3 µM
COc1cc2ncnc(Nc3ccc(F)c(Cl)c3)c2cc1NC(=O)N/N=C/CN1CCCCC1,MTT,72 h,6.42 µM
C[C@H]1O[C@@H](n2cc(F)c(=O)[nH]c2=O)[C@H](O)[C@@H]1O,CCK-8,48 h,> 50 µM
CN1CCN(C/C=N/NC(=O)Nc2cc3c(Nc4ccc(F)c(Cl)c4)ncnc3cc2O[C@H]2CCOC2)CC1,MTT,72 h,2.04 µM
Cc1ccc2nc(-c3ccc(Cl)cc3)[nH]c2c1,MTT,48 h,25.6 µM
C=C1C(=O)[C@]2(OC)C(=O)O[C@@]34C[C@H](C)C(C(=O)O)=C[C@@H]3CCC[C@@H](C)C[C@@H](C)[C@H]1O[C@H]24,ATP luminescence,,21 µM
O=Cc1ccc(-c2ccc3ncnc(Nc4cccc(C(F)(F)F)c4)c3c2)cc1,MTT,24 h,15.5 µM
COc1cc2ncnc(Nc3ccc(F)c(Cl)c3)c2cc1NC(=O)N/N=C/c1cccn1CCCN1CCOCC1,MTT,72 h,1.44 µM
CC(C)NCC(O)COc1cc2ccccc2cc1OCC(O)CNC(C)C (stereo not drawn),MTT,72 h,> 75 µM
Cc1ccc2nc(-c3ccccc3O)[nH]c2c1,MTT,48 h,18 µM
CN1CCN(CCCn2cccc2/C=N/NC(=O)Nc2cc3c(Nc4ccc(F)c(Cl)c4)ncnc3cc2O[C@H]2CCOC2)CC1,MTT,72 h,2.12 µM
Cc1ccc(O)c(/C=N/c2nc(Oc3ccccc3)nn2-c2ccc(C(=O)O)cc2)c1,MTT,,30.3 µM
Oc1c(I)cc(I)c2cccnc12,MTT,48 h,75.1 µM
Cc1ccc2nc(-c3cccc(O)c3)[nH]c2c1,MTT,48 h,> 100 µM
O=C(N/N=C/c1cccn1CCN1CCCC1)Nc1cc2c(Nc3ccc(F)c(Cl)c3)ncnc2cc1O[C@H]1CCOC1,MTT,72 h,1.2 µM
CC1(C)CC[C@]2(C)CC[C@]3(C)C(=CC[C@@H]4[C@@]5(C)CC[C@H](O)C(C)(C)[C@@H]5CC[C@]43C)[C@@H]2C1,WST-1,48 h,63.6 µM
FC(F)(F)c1cccc(Nc2ncnc3ccc(-c4ccsc4)cc23)c1,MTT,24 h,4.39 µM
COc1ccc(C2=N[C@@H](c3ccc(Cl)cc3)[C@@H](c3ccc(Cl)cc3)N2C(=O)N2CCNC(=O)C2)c(OC(C)C)c1,MTT,48 h,11 µM
C=CCn1c(-c2ccc(Cl)cc2)nc2ccc(C)cc21,MTT,,22.2 µM
CC(=O)O[C@H]1C(=O)[C@@]2(C)[C@H]([C@H](OC(=O)c3ccccc3)[C@]3(O)C[C@H](OC(=O)[C@H](O)[C@@H](NC(=O)c4ccccc4)c4ccccc4)C(C)=C1C3(C)C)[C@]1(OC(C)=O)CO[C@@H]1C[C@@H]2O,,72 h,0.011 µM
CS(=O)(=O)c1ccc(-n2cc(/C=N/N=c3\[nH]c(-c4ccc([N+](=O)[O-])cc4)cs3)c(-c3ccc([N+](=O)[O-])cc3)n2)cc1,MTT,48 h,10.1 µM
O=C(NC(=S)NC1CCCCC1)c1ccc2ccccc2c1,,48 h,5.22 µM
O=S(=O)(NN=Cc1cn(CCN2CCOCC2)c2ccccc12)c1ccc(F)cc1,MTT,48 h,32.6 µM
Cc1ccc2nc(-c3ccccc3Cl)[nH]c2c1,MTT,48 h,> 100 µM
Cc1cc(C)n(-c2nc(Nc3ccc(Br)cc3)nc(N3CCOCC3)n2)n1,MTT,72 h,4.53 µM
Oc1cccc(-c2nc3ccccc3[nH]2)c1,MTT,48 h,> 100 µM
CCOc1cc(OCC)cc(C(=O)O[C@@H]2CN3Cc4c(cc5c(c4OC)OCO5)[C@@]24C=C[C@H](OC)C[C@@H]34)c1,WST-1,,6.3 µM
O=C(/C=C/c1ccc(O)c(O)c1)O[C@@H]1C[C@](O)(C(=O)O)C[C@@H](O)[C@H]1O,WST-1,48 h,9.5 µM
CCN(CC)CCCn1cccc1/C=N/NC(=O)Nc1cc2c(Nc3ccc(F)c(Cl)c3)ncnc2cc1OC,MTT,72 h,2.43 µM
O=[N+]([O-])c1ccc(-c2nc3ccccc3[nH]2)cc1,MTT,48 h,27.2 µM
O=c1[nH]c(=S)[nH]c2c1CCCN2,MTT,72 h,> 100 µM
CS(=O)(=O)c1ccc(-n2cc(C=N/N=c3\[nH]c(-c4ccc(Br)cc4)cs3)c(-c3ccc([N+](=O)[O-])cc3)n2)cc1,MTT,48 h,19.9 µM
O=C(NC(=S)N1CCCC1)c1ccc2ccccc2c1,,48 h,3.62 µM
Oc1ccccc1-c1nc2ccccc2[nH]1,MTT,48 h,> 100 µM
Nc1ccc(-c2csc(Nc3ccc4c(O)ncnc4c3)n2)cc1,MTT,,8.29 µM
FC(F)(F)c1cccc(Nc2ncnc3ccc(NCc4ccccc4)cc23)c1,MTT,24 h,6.83 µM
COc1ccc(O)c(/C=N/c2nc(Oc3ccccc3)nn2-c2ccc(C(=O)O)cc2)c1,MTT,,27.5 µM
CC(=O)O[C@H]1C(=O)[C@@]2(C)[C@H]([C@H](OC(=O)c3ccccc3)[C@]3(O)C[C@H](OC(=O)[C@H](O)[C@@H](NC(=O)c4ccccc4)c4ccccc4)C(C)=C1C3(C)C)[C@]1(OC(C)=O)CO[C@@H]1C[C@@H]2O,,,1 µg/mL
CC(=O)OC[C@H]1O[C@@H]([S-])[C@H](OC(C)=O)[C@@H](OC(C)=O)[C@@H]1OC(C)=O.CCP(CC)CC.[Au+],resazurin,,5.2 µM
Cc1ccc2c(Br)cc(Br)c(O)c2n1,MTT,48 h,> 150 µM
O=S(=O)(NN=Cc1cn(CCN2CCOCC2)c2ccccc12)c1cccc2ncccc12,MTT,48 h,79.1 µM
CC1(C)CC[C@]2(C(=O)O)CC[C@]3(C)C(=CC[C@@H]4[C@@]5(C)CC[C@H](O)C(C)(C)[C@@H]5CC[C@]43C)[C@@H]2C1,MTT,48 h,> 100 µM
CCN(CC)CCn1cccc1/C=N/NC(=O)Nc1cc2c(Nc3ccc(F)c(Cl)c3)ncnc2cc1OC,MTT,72 h,0.57 µM
c1ccc2cc(-c3nnc(NC4CCCCC4)[nH]3)ccc2c1,,48 h,1.75 µM
COc1cccc2c1C(=O)c1c(O)c3c(c(O)c1C2=O)C[C@@](O)(C(=O)CO)C[C@@H]3O[C@H]1C[C@H](N)[C@H](O)[C@H](C)O1,resazurin,72 h,0.24 µM
Oc1ccc(-c2csc(Nc3ccc4c(O)ncnc4c3)n2)cc1,MTT,,7.43 µM
C1CCCC1.C1CCCC1.[Cl][W][Cl],MTT,,630 µM
COC(=O)/C=C1\S/C(=N\C(=O)c2ccc3ccccc3c2)N(C2CCCCC2)C1=O,,48 h,14.3 µM
